Assay results reported in ChEMBL document CHEMBL5252537, “Usnic Acid Benzylidene Analogues as Potent Mechanistic Target of Rapamycin Inhibitors for the Control of Breast Malignancies” (J Nat Prod, 2017).

Assays:
MDA-MB-231 = assay: Antiproliferative activity against human MDA-MB-231 cells incubated for 72 hrs by MTT assay; assay type: functional, cell-based; details: MDA-MB-231, 72 h
In short: (§1)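 Cells seeded at 5 × 10^3/well and allowed to attach overnight, then washed with PBS. Compound diluted from 10 mM DMSO stock into medium (100 ng/mL HGF added for c-Met-expressing cells), in triplicate, 72 h at 37 °C. MTT added for 4 h, formazan dissolved in DMSO, absorbance read at 570 nm. Cell numbers taken from a standard curve; IC50 calculated.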

MCF7 = assay: Antiproliferative activity against human MCF7 cells incubated for 72 hrs by MTT assay; assay type: functional, cell-based; details: MCF7, 72 h; in short: as §1

IC50 (MDA-MB-231) [nM] | IC50 (MCF7) [nM] | Compound
840 | 710 | CCOc1ccc(/C=C/C(=O)c2c(O)c(C)c(O)c3c2OC2=CC(O)=C(C(C)=O)C(=O)[C@]23C)cc1
3310 | 2980 | CC(=O)C1=C(O)C=C2Oc3c(C(=O)/C=C/c4ccc(F)cc4)c(O)c(C)c(O)c3[C@]2(C)C1=O
730 | 540 | CCSc1ccc(/C=C/C(=O)c2c(O)c(C)c(O)c3c2OC2=CC(O)=C(C(C)=O)C(=O)[C@]23C)cc1
14400 | 12800 | CC(=O)C1=C(O)C=C2Oc3c4c(c(C)c(O)c3[C@]2(C)C1=O)OC(c1ccc(C(=O)O)cc1)CC4=O (some centres not stated)
710 | 730 | CC(=O)C1=C(O)C=C2Oc3c(C(=O)/C=C/c4ccc(C(F)(F)F)cc4)c(O)c(C)c(O)c3[C@]2(C)C1=O
3920 | 2700 | CC(=O)C1=C(O)C=C2Oc3c(C(=O)/C=C/c4cccc(Cl)c4)c(O)c(C)c(O)c3[C@]2(C)C1=O
890 | 720 | CSc1ccc(/C=C/C(=O)c2c(O)c(C)c(O)c3c2OC2=CC(O)=C(C(C)=O)C(=O)[C@]23C)cc1
2940 | 3730 | COc1cccc(C2CC(=O)c3c(c(C)c(O)c4c3OC3=CC(O)=C(C(C)=O)C(=O)[C@]34C)O2)c1 (some centres not stated)
3650 | 3430 | CC(=O)C1=C(O)C=C2Oc3c4c(c(C)c(O)c3[C@]2(C)C1=O)OC(c1ccc(C(C)(C)C)cc1)CC4=O (some centres not stated)
620 | 530 | CCCCOc1ccc(/C=C/C(=O)c2c(O)c(C)c(O)c3c2OC2=CC(O)=C(C(C)=O)C(=O)[C@]23C)cc1
2630 | 2100 | CC(=O)C1=C(O)C=C2Oc3c(C(=O)/C=C/c4ccc(Cl)cc4)c(O)c(C)c(O)c3[C@]2(C)C1=O
1650 | 1330 | CC(=O)C1=C(O)C=C2Oc3c(C(=O)/C=C/c4ccc(C)cc4)c(O)c(C)c(O)c3[C@]2(C)C1=O
2950 | 2440 | CC(=O)C1=C(O)C=C2Oc3c(C(=O)/C=C/c4cc(Cl)cc(Cl)c4)c(O)c(C)c(O)c3[C@]2(C)C1=O
1790 | 1510 | CC(=O)C1=C(O)C=C2Oc3c4c(c(C)c(O)c3[C@]2(C)C1=O)OC(c1ccc(OC(F)(F)F)cc1)CC4=O (some centres not stated)
580 | 390 | CC(=O)C1=C(O)C=C2Oc3c(C(=O)/C=C/c4ccc(OCCC(C)C)cc4)c(O)c(C)c(O)c3[C@]2(C)C1=O
2090 | 1820 | CC(=O)C1=C(O)C=C2Oc3c(C(=O)/C=C/c4cc(F)cc(F)c4)c(O)c(C)c(O)c3[C@]2(C)C1=O
3540 | 3740 | CC(=O)C1=C(O)C=C2Oc3c(C(=O)/C=C/c4ccccc4F)c(O)c(C)c(O)c3[C@]2(C)C1=O
1160 | 1230 | CC(=O)C1=C(O)C=C2Oc3c(C(=O)/C=C/c4cccc(C(F)(F)F)c4)c(O)c(C)c(O)c3[C@]2(C)C1=O
1560 | 5240 | CC(=O)C1=C(O)C=C2Oc3c(C(=O)CC(O)c4cc(C(F)(F)F)cc(C(F)(F)F)c4)c(O)c(C)c(O)c3[C@]2(C)C1=O (some centres not stated)
680 | 520 | CC(=O)C1=C(O)C=C2Oc3c(C(=O)/C=C/c4ccc(-c5ccc(F)cc5)cc4)c(O)c(C)c(O)c3[C@]2(C)C1=O
4790 | 3630 | CC(=O)C1=C(O)C=C2Oc3c(C(=O)/C=C/c4cccc(F)c4)c(O)c(C)c(O)c3[C@]2(C)C1=O
8040 | 7260 | CC(=O)C1=C(O)C=C2Oc3c4c(c(C)c(O)c3[C@]2(C)C1=O)OC(c1ccccc1)CC4=O (some centres not stated)
5100 | 4500 | CC(=O)C1=C(O)C=C2Oc3c(C(=O)/C=C/c4ccccc4)c(O)c(C)c(O)c3[C@]2(C)C1=O
1630 | 1220 | COc1cc(/C=C/C(=O)c2c(O)c(C)c(O)c3c2OC2=CC(O)=C(C(C)=O)C(=O)[C@]23C)cc(OC)c1OC
1530 | 1130 | CC(=O)C1=C(O)C=C2Oc3c(C(=O)/C=C/c4ccc(Br)cc4)c(O)c(C)c(O)c3[C@]2(C)C1=O
2230 | 2910 | CCCCOc1ccc(C2CC(=O)c3c(c(C)c(O)c4c3OC3=CC(O)=C(C(C)=O)C(=O)[C@]34C)O2)cc1 (some centres not stated)

IC50 (MDA-MB-231) [nM] | IC50 (MCF7) [nM] | Compound
4440 | 5810 | CC(=O)C1=C(O)C=C2Oc3c(C(=O)CC(O)c4cc(Cl)cc(Cl)c4)c(O)c(C)c(O)c3[C@]2(C)C1=O (some centres not stated)
5690 | 1530 | CC(=O)C1=C(O)C=C2Oc3c(C(=O)/C=C/c4c(Cl)cccc4Cl)c(O)c(C)c(O)c3[C@]2(C)C1=O
1030 | 840 | CC(=O)C1=C(O)C=C2Oc3c(C(=O)/C=C/c4ccc(C(C)(C)C)cc4)c(O)c(C)c(O)c3[C@]2(C)C1=O
720 | 910 | CC(=O)C1=C(O)C=C2Oc3c(C(=O)/C=C/c4cc(C(F)(F)F)cc(C(F)(F)F)c4)c(O)c(C)c(O)c3[C@]2(C)C1=O
4010 | 3640 | CC(=O)C1=C(O)C=C2Oc3c4c(c(C)c(O)c3[C@]2(C)C1=O)OC(c1ccc(Cl)cc1Cl)CC4=O (some centres not stated)
4420 | 3090 | CC(=O)C1=C(O)C=C2Oc3c4c(c(C)c(O)c3[C@]2(C)C1=O)OC(c1ccc(OCc2c(F)cccc2Cl)cc1)CC4=O (some centres not stated)
2030 | 2180 | CCOc1ccccc1/C=C/C(=O)c1c(O)c(C)c(O)c2c1OC1=CC(O)=C(C(C)=O)C(=O)[C@]12C
720 | 740 | CC(=O)C1=C(O)C=C2Oc3c(C(=O)/C=C/c4ccc(-c5ccccc5)cc4)c(O)c(C)c(O)c3[C@]2(C)C1=O
5990 | 4210 | CC(=O)C1=C(O)C=C2Oc3c4c(c(C)c(O)c3[C@]2(C)C1=O)OC(c1ccc(C)cc1)CC4=O (some centres not stated)
2380 | 1960 | CC(=O)C1=C(O)C=C2Oc3c(C(=O)/C=C/c4c(F)cccc4F)c(O)c(C)c(O)c3[C@]2(C)C1=O
950 | 1140 | CC(=O)C1=C(O)C=C2Oc3c(C(=O)/C=C/c4ccc(OCc5ccccc5)cc4)c(O)c(C)c(O)c3[C@]2(C)C1=O
910 | 750 | CC(=O)C1=C(O)C=C2Oc3c(C(=O)/C=C/c4ccc(OCc5ccc(F)cc5)cc4)c(O)c(C)c(O)c3[C@]2(C)C1=O
1150 | 930 | COc1cc(F)c(/C=C/C(=O)c2c(O)c(C)c(O)c3c2OC2=CC(O)=C(C(C)=O)C(=O)[C@]23C)cc1OC
930 | 870 | CC(=O)C1=C(O)C=C2Oc3c(C(=O)/C=C/c4ccc(OCc5c(F)cccc5Cl)cc4)c(O)c(C)c(O)c3[C@]2(C)C1=O
960 | 970 | COc1ccc(/C=C/C(=O)c2c(O)c(C)c(O)c3c2OC2=CC(O)=C(C(C)=O)C(=O)[C@]23C)cc1
4310 | 4920 | CC(=O)C1=C(O)C=C2Oc3c4c(c(C)c(O)c3[C@]2(C)C1=O)OC(c1c(Cl)cccc1Cl)CC4=O (some centres not stated)
6890 | 6220 | CC(=O)C1=C(O)C=C2Oc3c4c(c(C)c(O)c3[C@]2(C)C1=O)OC(c1ccc(F)cc1)CC4=O (some centres not stated)
3680 | 3360 | CCOc1ccc(C2CC(=O)c3c(c(C)c(O)c4c3OC3=CC(O)=C(C(C)=O)C(=O)[C@]34C)O2)cc1 (some centres not stated)
5710 | 6530 | CC(=O)C1=C(O)C=C2Oc3c4c(c(C)c(O)c3[C@]2(C)C1=O)OC(c1ccc(OCc2ccccc2)cc1)CC4=O (some centres not stated)
6130 | 5920 | CCOc1ccccc1C1CC(=O)c2c(c(C)c(O)c3c2OC2=CC(O)=C(C(C)=O)C(=O)[C@]23C)O1 (some centres not stated)
10600 | 9380 | CC(=O)C1=C(O)C=C2Oc3c(C(=O)/C=C/c4ccc(C(=O)O)cc4)c(O)c(C)c(O)c3[C@]2(C)C1=O
5580 | 4320 | CC(=O)C1=C(O)C=C2Oc3c4c(c(C)c(O)c3[C@]2(C)C1=O)OC(c1ccc(OCc2ccc(F)cc2)cc1)CC4=O (some centres not stated)
1360 | 930 | CC(=O)C1=C(O)C=C2Oc3c(C(=O)/C=C/c4ccc(Cl)cc4Cl)c(O)c(C)c(O)c3[C@]2(C)C1=O
6410 | 6320 | CC(=O)C1=C(O)C=C2Oc3c4c(c(C)c(O)c3[C@]2(C)C1=O)OC(c1cccc(Cl)c1)CC4=O (some centres not stated)
3930 | 4770 | CC(=O)C1=C(O)C=C2Oc3c4c(c(C)c(O)c3[C@]2(C)C1=O)OC(c1ccc(C(F)(F)F)cc1)CC4=O (some centres not stated)
